Measurements as given in ChEMBL document CHEMBL4689842, “EUbOPEN Chemogenomics Library wave 1” (2021).

System: U2OS
Assay: Multiplex assay against U2OS
Format: toxicity, cell-based
Settings: human
Summary of the method: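 Compound was added to live cells that had been stained at seeding with Hoechst33342, BioTracker Green Microtubule Cytoskeleton Dye, MitoTracker Red and Annexin V Alexa Fluor 680, and imaging followed on a CQ1 microscope at 37°C and 5% CO2. CellPathfinder machine-learning gating divided cells into Hoechst high-intensity objects or normal cells, normal cells into healthy, pyknosed or fragmented nuclei, and pyknosed cells into mitotic or apoptotic. Tubulin, mitochondrial-mass and membrane-permeability phenotypes are per cents of healthy-nucleus cells.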

[1] = 12 h, 1 µM, compound concentration 1 uM, replicate 1
[2] = 12 h, 1 µM, compound concentration 1 uM, replicate 2
[3] = 12 h, 10 µM, compound concentration 10 uM, replicate 1
[4] = 12 h, 10 µM, compound concentration 10 uM, replicate 2
[5] = 24 h, 1 µM, compound concentration 1 uM, replicate 1
[6] = 24 h, 1 µM, compound concentration 1 uM, replicate 2
[7] = 24 h, 10 µM, compound concentration 10 uM, replicate 1
[8] = 24 h, 10 µM, compound concentration 10 uM, replicate 2
[9] = 48 h, 1 µM, compound concentration 1 uM, replicate 1
[10] = 48 h, 1 µM, compound concentration 1 uM, replicate 2
[11] = 48 h, 10 µM, compound concentration 10 uM, replicate 1
[12] = 48 h, 10 µM, compound concentration 10 uM, replicate 2

O=C1NCN(c2ccccc2)C12CCN(CCCOc1ccc(F)cc1)CC2 [SPIRAMIDE]
Population Apoptotic (%) [1]: 22% | Population Fragmented Nuclei (%) [1]: 16% | Population Healthy Nuclei (%) [1]: 77% | Population Hoechst High Intensity Objects (%) [1]: 6% | Population Membrane Permeable-Phenotype (%) [1]: 1% | Population Mitochondria Different-Phenotype (%) [1]: 9% | Population Mitotic Cells (%) [1]: 77% | Population Normal (%) [1]: 93% | Population Pyknosed Nuclei (%) [1]: 6% | Population Tubulin-Different-Phenotype (%) [1]: 10% | Total Cell Count [1]: 210 | Population Apoptotic (%) [2]: 0% | Population Fragmented Nuclei (%) [2]: 10% | Population Healthy Nuclei (%) [2]: 88% | Population Hoechst High Intensity Objects (%) [2]: 7% | Population Membrane Permeable-Phenotype (%) [2]: 0% | Population Mitochondria Different-Phenotype (%) [2]: 10% | Population Mitotic Cells (%) [2]: 100% | Population Normal (%) [2]: 92% | Population Pyknosed Nuclei (%) [2]: 1% | Population Tubulin-Different-Phenotype (%) [2]: 6% | Total Cell Count [2]: 74 | Population Apoptotic (%) [3]: 36% | Population Fragmented Nuclei (%) [3]: 16% | Population Healthy Nuclei (%) [3]: 51% | Population Hoechst High Intensity Objects (%) [3]: 10% | Population Membrane Permeable-Phenotype (%) [3]: 4% | Population Mitochondria Different-Phenotype (%) [3]: 74% | Population Mitotic Cells (%) [3]: 63% | Population Normal (%) [3]: 90% | Population Pyknosed Nuclei (%) [3]: 31% | Population Tubulin-Different-Phenotype (%) [3]: 50% | Total Cell Count [3]: 145 | Population Apoptotic (%) [4]: 50% | Population Fragmented Nuclei (%) [4]: 3% | Population Healthy Nuclei (%) [4]: 88% | Population Hoechst High Intensity Objects (%) [4]: 8% | Population Membrane Permeable-Phenotype (%) [4]: 2% | Population Mitochondria Different-Phenotype (%) [4]: 27% | Population Mitotic Cells (%) [4]: 50% | Population Normal (%) [4]: 91% | Population Pyknosed Nuclei (%) [4]: 7% | Population Tubulin-Different-Phenotype (%) [4]: 12% | Total Cell Count [4]: 91 | Population Apoptotic (%) [5]: 27% | Population Fragmented Nuclei (%) [5]: 8% | Population Healthy Nuclei (%) [5]: 80% | Population Hoechst High Intensity Objects (%) [5]: 7% | Population Membrane Permeable-Phenotype (%) [5]: 0% | Population Mitochondria Different-Phenotype (%) [5]: 5% | Population Mitotic Cells (%) [5]: 72% | Population Normal (%) [5]: 92% | Population Pyknosed Nuclei (%) [5]: 11% | Total Cell Count [5]: 229 | Population Apoptotic (%) [6]: 0% | Population Fragmented Nuclei (%) [6]: 7% | Population Healthy Nuclei (%) [6]: 89% | Population Hoechst High Intensity Objects (%) [6]: 6% | Population Membrane Permeable-Phenotype (%) [6]: 2% | Population Mitochondria Different-Phenotype (%) [6]: 7% | Population Mitotic Cells (%) [6]: 100% | Population Normal (%) [6]: 93% | Population Pyknosed Nuclei (%) [6]: 3% | Population Tubulin-Different-Phenotype (%) [6]: 7% | Total Cell Count [6]: 76 | Population Apoptotic (%) [7]: 41% | Population Fragmented Nuclei (%) [7]: 18% | Population Healthy Nuclei (%) [7]: 32% | Population Hoechst High Intensity Objects (%) [7]: 8% | Population Membrane Permeable-Phenotype (%) [7]: 10% | Population Mitochondria Different-Phenotype (%) [7]: 71% | Population Mitotic Cells (%) [7]: 58% | Population Normal (%) [7]: 91% | Population Pyknosed Nuclei (%) [7]: 48% | Population Tubulin-Different-Phenotype (%) [7]: 31% | Total Cell Count [7]: 173 | Population Apoptotic (%) [8]: 27% | Population Fragmented Nuclei (%) [8]: 3% | Population Healthy Nuclei (%) [8]: 78% | Population Hoechst High Intensity Objects (%) [8]: 6% | Population Membrane Permeable-Phenotype (%) [8]: 2% | Population Mitochondria Different-Phenotype (%) [8]: 21% | Population Mitotic Cells (%) [8]: 72% | Population Normal (%) [8]: 93% | Population Pyknosed Nuclei (%) [8]: 18% | Population Tubulin-Different-Phenotype (%) [8]: 10% | Total Cell Count [8]: 118 | Population Apoptotic (%) [9]: 25% | Population Fragmented Nuclei (%) [9]: 9% | Population Healthy Nuclei (%) [9]: 85% | Population Hoechst High Intensity Objects (%) [9]: 4% | Population Membrane Permeable-Phenotype (%) [9]: 1% | Population Mitochondria Different-Phenotype (%) [9]: 12% | Population Mitotic Cells (%) [9]: 75% | Population Normal (%) [9]: 95% | Population Pyknosed Nuclei (%) [9]: 4% | Population Tubulin-Different-Phenotype (%) [9]: 8% | Total Cell Count [9]: 288 | Population Apoptotic (%) [10]: 16% | Population Fragmented Nuclei (%) [10]: 8% | Population Healthy Nuclei (%) [10]: 84% | Population Hoechst High Intensity Objects (%) [10]: 1% | Population Membrane Permeable-Phenotype (%) [10]: 0% | Population Mitochondria Different-Phenotype (%) [10]: 10% | Population Mitotic Cells (%) [10]: 83% | Population Normal (%) [10]: 98% | Population Pyknosed Nuclei (%) [10]: 6% | Population Tubulin-Different-Phenotype (%) [10]: 9% | Total Cell Count [10]: 106 | Population Apoptotic (%) [11]: 67% | Population Fragmented Nuclei (%) [11]: 32% | Population Healthy Nuclei (%) [11]: 21% | Population Hoechst High Intensity Objects (%) [11]: 12% | Population Membrane Permeable-Phenotype (%) [11]: 12% | Population Mitochondria Different-Phenotype (%) [11]: 58% | Population Mitotic Cells (%) [11]: 32% | Population Normal (%) [11]: 87% | Population Pyknosed Nuclei (%) [11]: 45% | Population Tubulin-Different-Phenotype (%) [11]: 28% | Total Cell Count [11]: 265 | Population Apoptotic (%) [12]: 16% | Population Fragmented Nuclei (%) [12]: 13% | Population Healthy Nuclei (%) [12]: 78% | Population Hoechst High Intensity Objects (%) [12]: 9% | Population Membrane Permeable-Phenotype (%) [12]: 11% | Population Mitochondria Different-Phenotype (%) [12]: 16% | Population Mitotic Cells (%) [12]: 83% | Population Normal (%) [12]: 90% | Population Pyknosed Nuclei (%) [12]: 7% | Population Tubulin-Different-Phenotype (%) [12]: 18% | Total Cell Count [12]: 182
